Source: PubChem (Broad Institute)
CASP6 VEID inh = inhibitors of human caspase-6 | inhibition, % at 12.5 µM | AID 686996 | 350,000 compounds, 0.53% hits | P55212 | purified caspase-6, Z-VEID-R110 cleavage fluorescence;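 active = mean inhibition across replicates at least about 35%, with every replicate also reaching that limit, limit read from the data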
Target sequence (P55212 24-179 limits assumed): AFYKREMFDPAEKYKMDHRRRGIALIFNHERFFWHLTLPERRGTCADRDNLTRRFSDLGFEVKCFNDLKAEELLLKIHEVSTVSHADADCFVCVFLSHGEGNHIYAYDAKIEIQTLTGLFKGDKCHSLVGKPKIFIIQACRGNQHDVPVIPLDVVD
Target sequence (P55212 194-293 limits assumed): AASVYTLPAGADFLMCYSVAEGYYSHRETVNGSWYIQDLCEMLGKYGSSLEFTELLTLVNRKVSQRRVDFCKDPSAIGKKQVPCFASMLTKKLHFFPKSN
FN deposition inh = fibronectin deposition inhibition | 350,000 compounds, 0.086% hits | inhibition, % at 12.6 µM | AH1F fibroblasts, Alexa488-fibronectin deposition fluorescence, overnight | AID 743247;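 active = mean inhibition across replicates of 30% or more, regardless of how many single replicates reach that level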
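Material: AH1F fibroblast monolayer depositing Alexa488-labelled fibronectin into matrix | Input: 10000 AH1F cells/well | Medium: DMEM plus 2% serum, read in PBS | Reagent: Alexa488-fibronectin, 24 nM final in well | Compound dosing: One dose per compound, pinned | Schedule: 1 h adhesion, overnight exposure | Measured by: Fluorescence at 485 nm excitation, 525 nm emission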
DENV2 CPE rescue = DENV2-induced cell death inhibition; DENV2-infected cells, cytopathic effect rescue, plate reader; CPE inhibition, % at 9.99 µM; 350,000 compounds, 1.7% hits; in the data active = CPE inhibition above about 20%, passing the limit was not always enough; tested in BHK-21 cells
CaV13 FRET inh = Primary screen for inhibitors of IQ motif and Ca2+-dependent inactivation inhibitor domain binding in CACNA1D, Förster resonance energy transfer in living cells, … | HEK cells, CFP/YFP FRET ICDI-IQ, plate reader, 10 min; percent FRET-ratio fall versus neutral wells | inhibition, % at 12.3 µM | 340,000 compounds, 0.098% hits | AID 743397;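 active = mean replicate inhibition of at least 30% and at least 1% of replicates passing that level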
Xi reactivation = X-chromosome reactivation activator. XiGFP mouse fibroblasts, % GFP-positive cells imaging, 3 d; cells co-treated with 5-aza-dC sensitizer; scaled so ellipticine positive control = 100%. activation, % at 7.58 µM. 360,000 compounds, 0.055% hits. AID 743238;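 active = mean normalized replicate activation at least 10% and every replicate at or above 10%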
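Material: XiGFP fibroblasts, SV40-immortalized; Buffer or medium: DMEM containing 5-aza-dC; Compound dosing: single point; Times: 3 days compound exposure.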
Large screens that a line does not name were inactive. Hits are enriched below; roughly 2% of the tested compounds scored in any of these assays.

CN1C[C@@H]2[C@H](c3ccccc31)[C@H](CO)N2Cc1ccccc1	none (no result: CASP6 VEID inh, FN deposition inh, DENV2 CPE rescue, CaV13 FRET inh)
O=C(CCc1ccccc1)Nc1cccc([N+](=O)[O-])c1	none
O=C(NN1C(=O)/C(=C/C=C/c2ccccc2)SC1=S)c1ccncc1	none
C=C(C)C(=O)Nc1ccc2c(c1)OCCOCCOCCO2	CASP6 VEID inh 53, DENV2 CPE rescue inconclusive
OC(COC(c1ccc(F)cc1)c1ccc(F)cc1)CN1CCCC1 (stereo not drawn)	DENV2 CPE rescue 40.5
O=c1[nH]c2cc(Cl)c(Br)cc2o1	DENV2 CPE rescue 157.3
O=C(O)c1ccc2nc(-c3ccco3)c(-c3ccco3)nc2c1	CASP6 VEID inh 71.6
C[C@@H]1CN([C@@H](C)CO)C(=O)c2cc(NC(=O)Nc3ccc(F)cc3)ccc2O[C@@H]1CN(C)C	none (no result: FN deposition inh, CaV13 FRET inh)
C[C@H](CO)N1C[C@H](C)[C@H](CN(C)S(C)(=O)=O)OCCCC[C@H](C)Oc2ccc(NC(=O)Cc3ccccc3)cc2C1=O	none (no result: FN deposition inh, CaV13 FRET inh)
CN(C)CC(=O)N[C@@H]1CC[C@H](CC(=O)NCCN2CCCCC2)O[C@@H]1CO	none (no result: CaV13 FRET inh)
O=C(NCc1ccco1)c1ccc(Br)c(S(=O)(=O)N2CCCCC2)c1	CASP6 VEID inh 72 (no result: FN deposition inh, DENV2 CPE rescue, CaV13 FRET inh, Xi reactivation)
COc1ccc(S(=O)(=O)N(C)C[C@@H]2Oc3ccc(NC(=O)Nc4cccc5ccccc45)cc3C(=O)N([C@@H](C)CO)C[C@@H]2C)cc1	DENV2 CPE rescue inconclusive (no result: CaV13 FRET inh)
COc1ccc(S(=O)(=O)N(C)C[C@@H]2Oc3ccc(NC(=O)Cc4ccccc4)cc3CC(=O)N([C@H](C)CO)C[C@H]2C)cc1	none (no result: CaV13 FRET inh)
COCC(=O)Nc1ccc2c(c1)[C@@H]1C[C@@H](CC(=O)N3CCOCC3)O[C@H](CO)[C@@H]1O2	none (no result: CaV13 FRET inh)
CCOC(=O)C1=C(C)N=c2sc(=Cc3cc(Cl)c(OCC(=O)O)c(Cl)c3)c(=O)n2C1c1cccc(OC)c1 (stereo not drawn)	CASP6 VEID inh 38
COc1cc(NCCCNC(C)C)c2nccc(C)c2c1	CASP6 VEID inh 88
O=C(N[C@H]1c2ccccc2C[C@H]1O)C1=C[C@H](c2coc3ccccc3c2=O)C[C@H](OCCCCO)O1	none (no result: FN deposition inh, CaV13 FRET inh, Xi reactivation)
NN1C(=O)c2cccc3c(C(=O)O)ccc(c23)C1=O	none (no result: CASP6 VEID inh, DENV2 CPE rescue)
COc1ccc2c3c([nH]c2c1)[C@H](CO)N(Cc1ccc(Cl)cc1)CC31CCN(Cc2ccccc2)CC1	none (no result: CASP6 VEID inh, FN deposition inh, CaV13 FRET inh)
CCOC(=O)[C@H]1[C@H]2COc3ccc(Cl)cc3[C@@H]2N2C(=O)CN(Cc3ccc(OC)cc3)C(=O)[C@@]12C	none
Cc1ccc(S(=O)(=O)N2CCCCC2)cc1NC(=O)CCOc1ccccc1	DENV2 CPE rescue 72.4
CC(O)(c1cccc(F)c1)c1nc(/C=C/c2ccccc2)cs1 (stereo not drawn)	DENV2 CPE rescue 22.3
CCOC(=O)[C@H]1[C@H]2COc3ccc(C)cc3[C@@H]2N2C(=O)c3ccc(Cl)cc3NC(=O)[C@@]12C	none
O=C(NC[C@@H]1N[C@@H](CO)[C@H]1c1ccc(C2=CCCCC2)cc1)c1ccc(F)cc1	DENV2 CPE rescue 51.5 (no result: CaV13 FRET inh)
C[C@@H]1CN([C@H](C)CO)C(=O)Cc2cc(NC(=O)CCC(F)(F)F)ccc2O[C@@H]1CN(C)S(C)(=O)=O	none (no result: CASP6 VEID inh, FN deposition inh, DENV2 CPE rescue, CaV13 FRET inh)
O=S(=O)(c1cccc(F)c1)N1CC[C@@H]2[C@H]1c1cc(-c3cccc(F)c3)ccc1N[C@@H]2CO	DENV2 CPE rescue 52 (no result: CASP6 VEID inh, CaV13 FRET inh)
O=C(c1ccc2nc(-c3ccco3)c(-c3ccco3)nc2c1)N1CCN(c2ccccc2)CC1	none (no result: CASP6 VEID inh, FN deposition inh, DENV2 CPE rescue, Xi reactivation)
Cc1ccc(S(=O)(=O)N[C@@H]2CC[C@@H](CCNC(=O)CN3CCOCC3)O[C@H]2CO)cc1	DENV2 CPE rescue 26 (no result: FN deposition inh, CaV13 FRET inh)
COc1ccc(S(=O)(=O)Nc2ccc3c(c2)CC(=O)N([C@@H](C)CO)C[C@@H](C)[C@H](CN(C)CC2CCCCC2)O3)cc1	none (no result: FN deposition inh, CaV13 FRET inh)
COCC(=O)N(C)C[C@@H]1Oc2ncc(C#Cc3ccc(OC)cc3)cc2C(=O)N([C@H](C)CO)C[C@@H]1C	none (no result: FN deposition inh, CaV13 FRET inh)
COc1ccc2c3c([nH]c2c1)[C@@H](CO)N(Cc1nccs1)CC31CCN(C(=O)C2CCOCC2)CC1	none (no result: FN deposition inh, CaV13 FRET inh)
COc1ccc(S(=O)(=O)N(C)C[C@H]2OCCCC[C@H](C)Oc3ccc(NC(=O)c4ccncc4)cc3C(=O)N([C@@H](C)CO)C[C@@H]2C)cc1	none (no result: CaV13 FRET inh)
COc1ccccc1Nc1nc(NCCCCO)nc(N2CCCC2)n1	DENV2 CPE rescue 86.1
O=C(CN1CCN(S(=O)(=O)c2ccccc2F)CC1)Nc1ccnn1C1CCCC1	none
C=CCOc1c(OC)cc(/C=N/Nc2cccc(C(=O)O)c2)c(Br)c1Br	CASP6 VEID inh 43
O=C(Nc1ccccc1C(=O)NCc1cccnc1)c1ccccc1Cl	DENV2 CPE rescue 63.6
C[C@@H]1CN([C@H](C)CO)C(=O)c2cc(-c3ccncc3)cnc2O[C@H]1CN(C)C(=O)Nc1ccc2c(c1)OCO2	none (no result: CaV13 FRET inh)
COCC(=O)N1CCCCN2[C@@H](CO)[C@H](c3ccc(-c4ccc(C)cc4)cc3)[C@@H]2C1	DENV2 CPE rescue 46.7 (no result: FN deposition inh, CaV13 FRET inh)
